Experimental data: article PMC3164867 (Journal of medicinal chemistry, 2009)

Columns and labels:
activated α4β1 integrin = activated α4β1 integrin (Homo sapiens, UniProt P05556+P13612); assay type: cell-based; settings: for potency (in words): SAR summary, Molt-4 cell adhesion
[1] = test system: Molt-4 (T-cell lymphoma) or Raji tumors (B-cell lymphoma); assay type: in vivo, nude mice
How it was run: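 Athymic Nu/Nu mice, 4–6 weeks old, bore sc Molt-4 or Raji (1 × 10^7 cells, right upper back) and A549 (1 × 10^6 cells, left upper back), studied at 10–15 mm. Under pentobarbital ip anesthesia, Cy5.5-conjugated test compound given iv by tail vein; serial NIRF imaging 5 min–120 h (10 nmol), 30 s exposures. Ex vivo organs and tumors at 24 h (0.25 or 1 nmol); ROI mean intensity minus heart background.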

Solubility = assay type: physicochemical; settings: preliminary evidence
[2] = iv tail vein, nude mice with Molt-4 or Raji and A549 xenografts, NIRF imaging

Sequence of activated α4β1 integrin (P13612 34-1032): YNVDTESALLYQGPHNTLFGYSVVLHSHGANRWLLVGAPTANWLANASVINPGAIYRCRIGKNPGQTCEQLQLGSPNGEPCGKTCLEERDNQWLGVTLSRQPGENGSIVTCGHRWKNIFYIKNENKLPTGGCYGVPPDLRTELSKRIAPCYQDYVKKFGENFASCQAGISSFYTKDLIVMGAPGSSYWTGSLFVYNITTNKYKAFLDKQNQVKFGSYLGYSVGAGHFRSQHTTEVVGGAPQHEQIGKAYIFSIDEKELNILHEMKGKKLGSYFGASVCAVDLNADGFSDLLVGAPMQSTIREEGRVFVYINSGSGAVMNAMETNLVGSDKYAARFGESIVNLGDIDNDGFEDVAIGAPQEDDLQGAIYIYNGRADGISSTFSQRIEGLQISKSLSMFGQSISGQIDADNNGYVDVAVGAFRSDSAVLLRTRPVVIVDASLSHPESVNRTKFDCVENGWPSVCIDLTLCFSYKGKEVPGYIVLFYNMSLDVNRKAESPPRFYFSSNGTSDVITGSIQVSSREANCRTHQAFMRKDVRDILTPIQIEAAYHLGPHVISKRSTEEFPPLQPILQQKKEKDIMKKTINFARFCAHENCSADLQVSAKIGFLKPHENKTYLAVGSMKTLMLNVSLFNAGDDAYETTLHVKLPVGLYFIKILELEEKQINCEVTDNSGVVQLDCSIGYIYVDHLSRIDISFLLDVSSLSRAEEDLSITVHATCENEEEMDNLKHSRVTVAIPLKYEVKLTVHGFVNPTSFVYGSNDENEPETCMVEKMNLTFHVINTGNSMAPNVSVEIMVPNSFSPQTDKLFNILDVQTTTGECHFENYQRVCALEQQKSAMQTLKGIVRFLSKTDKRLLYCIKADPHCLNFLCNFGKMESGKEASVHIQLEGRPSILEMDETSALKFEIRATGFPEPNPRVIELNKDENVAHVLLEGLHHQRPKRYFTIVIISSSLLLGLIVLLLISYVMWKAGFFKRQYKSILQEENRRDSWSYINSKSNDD
Sequence of activated α4β1 integrin (P05556 21-798): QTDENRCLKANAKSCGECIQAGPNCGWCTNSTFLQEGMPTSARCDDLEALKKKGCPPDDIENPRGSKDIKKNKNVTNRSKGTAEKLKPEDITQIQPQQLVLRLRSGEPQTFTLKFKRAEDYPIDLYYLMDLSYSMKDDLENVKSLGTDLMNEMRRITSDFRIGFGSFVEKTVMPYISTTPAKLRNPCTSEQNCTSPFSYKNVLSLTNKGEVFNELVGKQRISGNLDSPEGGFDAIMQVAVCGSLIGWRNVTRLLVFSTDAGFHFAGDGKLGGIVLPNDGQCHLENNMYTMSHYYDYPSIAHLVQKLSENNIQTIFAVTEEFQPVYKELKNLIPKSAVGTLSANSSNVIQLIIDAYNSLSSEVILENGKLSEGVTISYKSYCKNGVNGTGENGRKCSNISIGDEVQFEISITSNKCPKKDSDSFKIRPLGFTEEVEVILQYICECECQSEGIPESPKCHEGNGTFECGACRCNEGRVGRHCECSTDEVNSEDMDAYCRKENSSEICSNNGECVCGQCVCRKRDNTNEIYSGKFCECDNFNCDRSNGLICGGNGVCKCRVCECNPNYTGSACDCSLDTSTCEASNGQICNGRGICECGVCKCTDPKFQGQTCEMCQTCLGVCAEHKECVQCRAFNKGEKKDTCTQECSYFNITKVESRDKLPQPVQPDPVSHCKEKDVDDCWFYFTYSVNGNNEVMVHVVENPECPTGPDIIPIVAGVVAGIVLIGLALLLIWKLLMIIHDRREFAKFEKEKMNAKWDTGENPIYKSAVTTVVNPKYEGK

In the case of `NC(=O)C1(NC(=O)[C@@H](CCCC(=O)O)NC(=O)[C@@H](CCCCNC(=O)/C=C/c2cccnc2)NC(=O)Cc2ccc(Nc3nc4ccccc4s3)cc2)CCCCC1` [Compound 6, (R)-5-(R)-[2-{2-[4-(Benzothiazol-2-ylamino)-phenyl]acetylamino}-6-(E)-(3-pyridin-3-yl-acryloylamino)hexanoylamino]-5-(1-carbamoylcyclo-hexylcarbamoyl)pentanoic Acid], the “potency (in words)” value (activated α4β1 integrin) is reported as “equipotent to 1”.
With `NC(=O)C1(NC(=O)[C@@H](CCCC(=O)O)NC(=O)[C@@H](CCCCNC(=O)/C=C/c2cccnc2)NC(=O)c2ccc(Nc3nc4ccccc4s3)cc2)CCCCC1` [Compound 11] the “potency (in words)” value (activated α4β1 integrin) was “mid nM potency”.
In the case of `NC(=O)C1(NC(=O)[C@@H](CCCC(=O)O)NC(=O)[C@@H](CCCCNC(=O)/C=C/c2cccnc2)NC(=O)c2ccc(Nc3nc4ccccc4o3)cc2)CCCCC1` [Compound 10], the “potency (in words)” value (activated α4β1 integrin) is reported as “complete loss of potency”.
Compound `NC(=O)C1(NC(=O)[C@@H](CCCC(=O)O)NC(=O)[C@@H](CCCCNC(=O)/C=C/c2cccnc2)NC(=O)c2cccc(Nc3nc4cc(Br)ccc4[nH]3)c2)CCCCC1` [Compound 3] has an IC50 (activated α4β1 integrin) of 30 nM.
In the case of `Cc1cccc2oc(Nc3ccc(C(=O)N[C@H](CCCCNC(=O)/C=C/c4cccnc4)C(=O)N[C@H](CCCC(=O)O)C(=O)NC4(C(N)=O)CCCCC4)cc3)nc12` [Compound 9], the “potency (in words)” value (activated α4β1 integrin) is reported as “complete loss of potency”.
For `NC(=O)C1(NC(=O)[C@H](CCCC(=O)O)NC(=O)[C@H](CCCCNC(=O)/C=C/c2cccnc2)NC(=O)Cc2ccc(Nc3nc4ccccc4[nH]3)cc2)CCCCC1` [Compound 2, reference compound], the “potency relative to bisaryl urea 1 (fold less potent)” value (activated α4β1 integrin; compared with 1) was 10 fold.
With `Cc1cccc2oc(Nc3ccc(CC(=O)N[C@H](CCCCNC(=O)/C=C/c4cccnc4)C(=O)N[C@H](CCCC(=O)O)C(=O)NC4(C(N)=O)CCCCC4)cc3)nc12` [Compound 7] the “potency (in words)” value (activated α4β1 integrin) was “low nM potency”.
In the case of `Cc1ccc2[nH]c(Nc3ccc(C(=O)N[C@H](CCCCNC(=O)/C=C/c4cccnc4)C(=O)N[C@H](CCCC(=O)O)C(=O)NC4(C(N)=O)CCCCC4)cc3)nc2c1` [Compound 5], the IC50 (activated α4β1 integrin) is reported as 490 nM and the “potency (in words)” value (activated α4β1 integrin) is reported as “mid nM potency”.
For “2-(1E,3E,5E)-5-3-(R)-1-(1-(R)-2-(R)-2-[2-(4-(benzo[d]thiazol-2-ylamino)phenyl)\acetamido]-6-(E)-3-(pyridin-3-yl)acrylamido)hexanamido)-5-carboxypentanamido)cyclohexyl)-27-carbamoyl-1,9,13,21,25,33-hexaoxo-5,17-dioxa-2,8,14,20,26,32-hexa-azaheptatriacontan-37-yl)-1,1-dimethyl-6,8-disulfonato-1H-benzo[e]indol-2(3H)-ylid-ene)penta-1,3-dienyl)-3-ethyl-1,1-di-methyl-1H-benzo[e]indolium-6,8-disulfonate [Compound 6-Cy5.5]”, the “organ signal (in words)” value ([1]; ex vivo NIRF of organs) was “low liver, muscle, lung, and spleen signal”, the “kidney:tumor ratio (in words)” value ([1]; ex vivo NIRF, preliminary, compared with 1-Cy5.5) was “improvement in the kidney:tumor ratio” and the “tumor uptake first observed post injection” value [1, 2] was 5 min. For the same compound, the “tumor uptake persisted post injection” value [1, 2] was “up to 120 h” and the “solubility (in words)” value (Solubility) was “improved solubility”.
